From ChEMBL document CHEMBL4308872, “Dose dependent actions of LCL521 on acid ceramidase and key sphingolipid metabolites” (2018)
Calls of active or inactive are those of the source.

Assays:
[1] = target: T1, Acid ceramidase (Homo sapiens) (UniProt Q13510); assay: Inhibition of ACDase in human MCF7 cells assessed as down regulation of dihydrosphingosine at 10 uM after 1 hr by LC-MS/MS analysis; type: cell-based
T1 sequence (whole entry): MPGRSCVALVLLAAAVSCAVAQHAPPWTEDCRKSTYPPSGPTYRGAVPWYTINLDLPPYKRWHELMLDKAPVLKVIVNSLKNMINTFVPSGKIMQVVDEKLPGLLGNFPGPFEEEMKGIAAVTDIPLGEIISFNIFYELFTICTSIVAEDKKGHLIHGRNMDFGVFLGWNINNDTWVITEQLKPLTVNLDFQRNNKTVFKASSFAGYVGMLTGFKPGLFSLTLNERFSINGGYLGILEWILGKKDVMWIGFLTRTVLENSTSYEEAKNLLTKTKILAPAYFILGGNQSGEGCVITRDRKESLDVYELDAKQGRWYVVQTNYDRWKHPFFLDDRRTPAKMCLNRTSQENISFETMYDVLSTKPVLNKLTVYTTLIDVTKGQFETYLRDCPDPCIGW

[2] = target: T1, Acid ceramidase (Homo sapiens); assay: Inhibition of ACDase in human MCF7 cells assessed as upregulation of dihydroceramide at 10 uM after 1 hr by LC-MS/MS analysis; type: cell-based
[3] = test system: MCF7; assay: Down regulation of alpha-ACDase protein expression in human MCF7 cells at >2.5 uM after 1 hr by Western blot analysis; type: functional, cell-based
Summary of the method: (§1)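 MCF7 cells seeded overnight (1×10^6 per 100 mm dish) were exposed to vehicle or 10 μM LCL521 for 1, 2, 5, 8, 15 and 24h, or to 0.1–10 μM for 1h. α- and precursor (P-)ACDase detected by western blot; actin monitored loading and transfer.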

[4] = test system: MCF7; assay: Down regulation of alpha-ACDase protein expression in human MCF7 cells up to 1 uM after 1 hr by Western blot analysis; type: functional, cell-based
Summary of the method: (§2)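 MCF7 cells (RPMI 1640, 10% FBS, 37°C, 5% CO2; 1×10^6 seeded in 100 mm dishes overnight) exposed to vehicle or LCL521, 0.1–10 μM for 1h, or 1 μM for 0.25–10h. α-ACDase detected by western blot, with actin as the loading/transfer control.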

[5] = test system: MCF7; assay: Down regulation of alpha-ACDase protein expression in human MCF7 cells at 1 uM after 1 hr by Western blot analysis; type: functional, cell-based; summary of the method: as §2
[6] = test system: MCF7; assay: Down regulation of alpha-ACDase protein expression in human MCF7 cells at 10 uM after 1 hr by Western blot analysis; type: functional, cell-based; summary of the method: as §1
[7] = target: T1, Acid ceramidase (Homo sapiens); assay: Inhibition of ACDase in human MCF7 cells assessed as down regulation of sphingosine at 1 uM after 10 hrs by LC-MS/MS analysis; type: cell-based
Summary of the method: (§3)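 MCF7 cells received vehicle or 1 μM LCL521 for 10h. Lipids were extracted from cell pellets, and Cer, Sph and S1P were quantified by LC-MS/MS as pmol/nmol lipid phosphate, expressed as % control; means ± st dev of 5 replicates.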

[8] = target: T1, Acid ceramidase (Homo sapiens); assay: Inhibition of ACDase in human MCF7 cells assessed as down regulation of sphingosine 1-phosphate at 1 uM after 10 hrs by LC-MS/MS analysis; type: cell-based; summary of the method: as §3
[9] = test system: MCF7; assay: Down regulation of alpha-ACDase expression in human MCF7 cells at 1 uM after 10 hrs by Western blot analysis; type: functional, cell-based
[10] = test system: MCF7; assay: Down regulation of alpha-ACDase expression in human MCF7 cells at 10 uM after 2 to 24 hrs by Western blot analysis; type: functional, cell-based; summary of the method: as §1
[11] = test system: MCF7; assay: Down regulation of alpha-ACDase expression in human MCF7 cells at 10 uM after 8 hrs by Western blot analysis; type: functional, cell-based; summary of the method: as §1
[12] = test system: MCF7; assay: Down regulation of p-ACDase expression in human MCF7 cells at 10 uM after 8 hrs by Western blot analysis; type: functional, cell-based; summary of the method: as §1
[13] = target: T1, Acid ceramidase (Homo sapiens); assay: Inhibition of ACDase in human MCF7 cells assessed as down regulation of sphingosine at 10 uM after 2 hrs by LC-MS/MS analysis; type: cell-based
Summary of the method: (§4)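 Exposure of MCF7 cells to vehicle or 10 μM LCL521 for 0.25–24h. Cer, Sph and S1P measured by LC-MS/MS in pellet lipid extracts, normalized to lipid phosphate, given as % control; means ± st dev of 4 replicates.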

[14] = target: T1, Acid ceramidase (Homo sapiens); assay: Inhibition of ACDase in human MCF7 cells assessed as upregulation of ceramide at 10 uM after 2 hrs by LC-MS/MS analysis; type: cell-based; summary of the method: as §4
[15] = target: T1, Acid ceramidase (Homo sapiens); assay: Inhibition of ACDase in human MCF7 cells assessed as down regulation of sphingosine at 10 uM after 24 hrs by LC-MS/MS analysis; type: cell-based; summary of the method: as §4
[16] = target: T1, Acid ceramidase (Homo sapiens); assay: Inhibition of ACDase in human MCF7 cells assessed as down regulation of sphingosine 1-phosphate at 10 uM after 24 hrs by LC-MS/MS analysis; type: cell-based; summary of the method: as §4
[17] = target: T1, Acid ceramidase (Homo sapiens); assay: Inhibition of ACDase in human MCF7 cells assessed as upregulation of C14-ceramide species at 10 uM after 1 hr by LC-MS/MS analysis; type: cell-based
Summary of the method: (§5)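 MCF7 cells treated 1h with vehicle or 10 μM LCL521. Chain-length ceramide species and Sph in pellet lipid extracts quantified by LC-MS/MS per nmol lipid phosphate; means ± st dev of 6 replicates, t-test against control.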

[18] = target: T1, Acid ceramidase (Homo sapiens); assay: Inhibition of ACDase in human MCF7 cells assessed as upregulation of C16-ceramide species at 10 uM after 1 hr by LC-MS/MS analysis; type: cell-based; summary of the method: as §5
[19] = target: T1, Acid ceramidase (Homo sapiens); assay: Inhibition of ACDase in human MCF7 cells assessed as upregulation of ceramide at 10 uM after 8 to 24 hrs by LC-MS/MS analysis; type: cell-based; summary of the method: as §4
[20] = target: T1, Acid ceramidase (Homo sapiens); assay: Inhibition of ACDase in human MCF7 cells assessed as upregulation of dihydroceramide species at 10 uM after 8 to 24 hrs by LC-MS/MS analysis; type: cell-based
Summary of the method: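 Over 8 and 24h, MCF7 cells received vehicle or 10 μM LCL521. Cn-dhCer species and dhSph quantified by LC-MS/MS in extracted lipids, normalized to lipid phosphate; means ± st dev of 4 replicates.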

[21] = target: T1, Acid ceramidase (Homo sapiens); assay: Inhibition of ACDase in human MCF7 cells assessed as upregulation of dihydroceramide species at 10 uM treated for 24 hrs after 1 hr treatment with myriocin by LC-MS/MS analysis; type: cell-based
Summary of the method: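 MCF7 cells pretreated 1h with 100nM myriocin, then combined with vehicle or 10 μM LCL521 for 24h. Cn-dhCer quantified by LC-MS/MS per nmol lipid phosphate; triplicates.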

[22] = target: T2, Sphingolipid delta(4)-desaturase DES1 (Homo sapiens) (UniProt O15121); assay: Inhibition of dihydroceramide desaturase in human MCF7 cells assessed as decrease in remaining activity at 5 to 10 uM after 24 hrs; type: cell-based
T2 sequence (whole entry): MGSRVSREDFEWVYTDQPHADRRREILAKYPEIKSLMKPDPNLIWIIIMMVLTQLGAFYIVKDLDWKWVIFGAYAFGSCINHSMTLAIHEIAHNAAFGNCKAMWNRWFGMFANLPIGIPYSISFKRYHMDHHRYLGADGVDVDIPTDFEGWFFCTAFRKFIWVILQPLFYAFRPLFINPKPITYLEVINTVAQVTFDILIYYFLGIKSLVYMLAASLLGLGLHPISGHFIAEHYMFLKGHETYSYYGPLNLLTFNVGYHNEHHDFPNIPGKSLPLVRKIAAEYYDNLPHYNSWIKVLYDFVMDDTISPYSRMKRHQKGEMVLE
Summary of the method: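 Intact MCF7 cells (3×10^6 seeded in 150 mm dishes overnight) treated with vehicle or LCL521 for 24h. Cells were then pelleted and dihydroceramide desaturase activity assayed by a prior method. Means ± st dev of triplicates versus 0 μM.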

[23] = test system: MCF7; assay: Down regulation of alpha-ACDase expression in human MCF7 cells at 10 uM after 24 hrs in presence of cyclohexamide by Western blot analysis; type: functional, cell-based
Summary of the method: (§6)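 MCF7 cells pretreated 1h with vehicle or 40 μM cycloheximide, then given vehicle or 10 μM LCL521 alone or combined for 1, 8 and 24h. P- and α-ACDase detected by western blot against actin.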

[24] = test system: MCF7; assay: Down regulation of p-ACDase expression in human MCF7 cells at 10 uM after 24 hrs in presence of cyclohexamide by Western blot analysis; type: functional, cell-based; summary of the method: as §6
[25] = target: T1, Acid ceramidase (Homo sapiens); assay: Inhibition of ACDase in human MCF7 cells assessed as down regulation of sphingosine at 10 uM after 1 to 24 hrs by LC-MS/MS analysis; type: cell-based; summary of the method: as §4
[26] = test system: MCF7; assay: Down regulation of p-ACDase expression in human MCF7 cells assessed as p-ACDase expression at 10 uM measured at 24 hrs by Western blot analysis; type: functional; summary of the method: as §1
[27] = target: T1, Acid ceramidase (Homo sapiens); assay: Inhibition of ACDase in human MCF7 cells assessed as upregulation of dhC16-Cer species at 10 uM after 1 hr by LC-MS/MS analysis; type: cell-based
[28] = test system: UMSCC14A; assay: Down regulation of ACDase protein expression in human UMSCC14A cells at 5 to 10 uM after 5 hrs by Western blot analysis; type: functional, cell-based
Summary of the method: (§7)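 Cell lines SCC14A (mouth squamous carcinoma) and PPC-1 (prostate cancer) given a single treatment of LCL521; ACDase protein detected by western blot.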

[29] = test system: PPC-1; assay: Down regulation of ACDase protein expression in human PPC1 cells at 5 to 10 uM after 5 hrs by Western blot analysis; type: functional, cell-based; summary of the method: as §7
[30] = test system: MCF7; assay: Down regulation of alpha-ACDase protein expression in human MCF7 cells at 10 uM treated for 5 hrs after pretreatment with 4 uM CA-074me for 30 mins by Western blot analysis; type: functional, cell-based
Summary of the method: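 MCF7 cells pretreated with a cathepsin B inhibitor, then exposed to 10 μM LCL521. α-ACDase protein assessed by western blot.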

CCCCCCCCCCCCCC(=O)N[C@H](COC(=O)CN(C)C)[C@H](OC(=O)CN(C)C)c1ccc([N+](=O)[O-])cc1.Cl.Cl
inactive: Activity [4] | Activity [5] | inhibition [7] | inhibition [8] | inhibition [9] | inhibition [15] | inhibition [21] | Activity [30]
active: inhibition [1] | inhibition [2] | Activity [3] Dose-dependent effect | Activity [6] | Activity [10] | Activity [11] | Activity [12] | inhibition [13] | inhibition [14] | inhibition [16] | inhibition [17] | inhibition [18] | inhibition [19] | inhibition [20] | inhibition [22] | Activity [23] | Activity [24] | inhibition [25] | inhibition [27] | Activity [28] | Activity [29]
>70%: Activity [26]
